From ChEMBL document CHEMBL4145686, “Discovery of a Potent and Selective Steroidal Glucocorticoid Receptor Antagonist (ORIC-101)” (J Med Chem, 2018)
The source made the active and inactive calls. The rule behind the calls is not given here.

Key:
[1] = AUC in rat at 5 mg/kg, po; format: ADME, organism-based; settings: in vivo
[2] = biological target: T1, glucocorticoid receptor (GR) (Homo sapiens, UniProt P04150); assay: Agonist activity at human GR expressed in CHO-K1 cells incubated for 20 hrs by luciferase reporter gene assay relative to dexamethasone; format: cell-based; settings: CHO-K1 cells expressing human GR
T1 sequence (P04150 whole entry): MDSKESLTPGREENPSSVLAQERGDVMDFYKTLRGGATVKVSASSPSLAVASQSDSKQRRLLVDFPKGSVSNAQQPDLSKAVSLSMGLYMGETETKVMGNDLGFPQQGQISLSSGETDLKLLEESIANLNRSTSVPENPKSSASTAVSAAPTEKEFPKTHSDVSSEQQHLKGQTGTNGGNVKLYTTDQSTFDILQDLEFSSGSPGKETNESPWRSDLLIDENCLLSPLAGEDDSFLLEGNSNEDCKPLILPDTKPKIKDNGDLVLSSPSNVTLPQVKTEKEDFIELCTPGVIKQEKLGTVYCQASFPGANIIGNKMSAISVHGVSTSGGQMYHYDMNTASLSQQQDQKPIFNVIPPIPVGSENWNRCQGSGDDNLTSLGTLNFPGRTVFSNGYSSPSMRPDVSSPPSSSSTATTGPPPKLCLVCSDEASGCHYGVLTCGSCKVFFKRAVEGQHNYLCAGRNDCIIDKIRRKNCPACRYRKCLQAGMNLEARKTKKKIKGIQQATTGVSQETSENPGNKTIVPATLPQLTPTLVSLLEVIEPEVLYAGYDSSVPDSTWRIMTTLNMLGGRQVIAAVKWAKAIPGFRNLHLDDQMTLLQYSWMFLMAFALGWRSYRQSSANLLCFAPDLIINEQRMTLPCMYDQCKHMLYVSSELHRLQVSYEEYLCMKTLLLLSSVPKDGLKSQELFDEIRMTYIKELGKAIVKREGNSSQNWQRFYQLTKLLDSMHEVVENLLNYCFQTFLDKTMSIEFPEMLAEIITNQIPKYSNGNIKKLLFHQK

[3] = AUC in mouse at 5 mg/kg, po; format: ADME, organism-based; settings: in vivo
[4] = biological target: T2, Androgen receptor (Homo sapiens, UniProt P10275); assay: Agonist activity at AR in human MDA-MB-453 cells assessed as increase in SEC14L2 gene expression at 111 to 333 nM incubated for 24 hrs by RT-qPCR method; format: cell-based; settings: mda-mb-453, 24 h, 0.333 µM
T2 sequence (P10275 whole entry): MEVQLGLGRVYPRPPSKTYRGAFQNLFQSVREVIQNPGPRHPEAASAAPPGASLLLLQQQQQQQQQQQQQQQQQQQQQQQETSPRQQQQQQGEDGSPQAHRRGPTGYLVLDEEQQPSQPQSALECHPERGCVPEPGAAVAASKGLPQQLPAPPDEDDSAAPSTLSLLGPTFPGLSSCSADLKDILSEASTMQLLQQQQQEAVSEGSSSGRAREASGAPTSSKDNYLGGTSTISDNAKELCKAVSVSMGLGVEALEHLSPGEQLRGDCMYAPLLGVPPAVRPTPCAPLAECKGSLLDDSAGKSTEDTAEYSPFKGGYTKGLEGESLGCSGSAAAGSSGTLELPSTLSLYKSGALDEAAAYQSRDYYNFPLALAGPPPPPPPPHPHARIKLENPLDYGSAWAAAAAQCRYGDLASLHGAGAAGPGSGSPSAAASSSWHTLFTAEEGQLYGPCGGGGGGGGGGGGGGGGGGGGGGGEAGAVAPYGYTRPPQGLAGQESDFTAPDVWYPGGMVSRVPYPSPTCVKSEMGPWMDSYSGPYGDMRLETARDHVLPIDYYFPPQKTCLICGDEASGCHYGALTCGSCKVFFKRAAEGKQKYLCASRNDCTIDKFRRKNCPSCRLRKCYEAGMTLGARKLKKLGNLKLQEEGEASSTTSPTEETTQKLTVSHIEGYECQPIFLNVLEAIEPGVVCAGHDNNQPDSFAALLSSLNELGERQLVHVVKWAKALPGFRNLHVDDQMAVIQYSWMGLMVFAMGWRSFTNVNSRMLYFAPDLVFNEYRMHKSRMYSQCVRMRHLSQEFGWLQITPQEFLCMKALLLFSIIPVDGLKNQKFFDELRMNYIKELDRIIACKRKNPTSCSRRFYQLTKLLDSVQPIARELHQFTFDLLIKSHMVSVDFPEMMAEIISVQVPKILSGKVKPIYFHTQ

[5] = system: OVCAR-5; assay: Potentiation of carboplatin-induced antitumor activity against human OVCAR5 cells xenografted in chronic cortisol treated nude mouse assessed as reduction in tumor volume at 75 mg/kg, po BID dosed via gavage co-treated with gencitabine at 60 mg/kg dosed every 3 days for 4 doses; format: functional, organism-based
[6] = system: Mus musculus; assay: In-vivo antagonist activity at GR in nude mouse xenografted with human OVCAR5 cells assessed as reduction in dexamethasone-induced FKBP5 gene expression at 25 to 75 mg/kg, po dosed as gavage and measured after 6 hrs by RT-qPCR method; format: functional, organism-based
How it was run: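 OVCAR5 xenograft mice received dexamethasone 0.5 mg/kg by intraperitoneal injection with or without a single oral gavage dose of the antagonist at 25, 50 or 75 mg/kg. Tumors and plasma collected 6 h later. Tumor FKBP5 mRNA measured by RT-qPCR. Unbound plasma concentration of the antagonist determined, n = 4 mice per group. FKBP5 effects tested by one-way ANOVA with Dunnett's test versus the vehicle group.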

In the case of CC(C)N(C)c1ccc([C@H]2C[C@@]3(C)[C@@H](CC[C@@]3(O)C#CC(C)(C)C)[C@@H]3CCC4=CC(=O)CC[C@@H]4[C@H]32)cc1, the AUC [1] is reported as 635 ng·h/mL, the Emax at 20 h [2] is reported as 2.3% and the AUC [3] is reported as 644 ng·h/mL. For the same molecule, the Activity [4] was “Not Active”, the Activity [5] was “Active” and the inhibition [6] was “Dose-dependent effect”.
